Out of some 27,000 compounds screened, about 250 (0.93%) were called active.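 The calls were made as follows: active = mutant luminescence inhibited past about 50% while wild type luminescence and mutant growth stay under set limits (limit read from the data); inconclusive = mutant versus wild type luminescence inhibition gap past a set limit; inactive = the rest.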 For the sample, actives were picked, then their nearest neighbours and some compounds at random.

For orientation: inhibition means the change of the read-out against control, counted positive when it falls.

The nature of the assay: GCN4-lacZ reporter reduction in eIF2B-epsilon mutant yeast, primary screen, S. cerevisiae, eIF2B-epsilon R284H, Beta-Glo luminescence (AID 688). The conditions noted are these: growth inhibition: measured here: mutant yeast growth, toxicity, concentration not given here; inhibition: stronger effect = higher value, screened at 25 µM (by protocol). Put shortly:
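Material – yeast eIF2B-epsilon R284H mutant carrying GCN4–beta-galactosidase fusion · Medium – YPD yeast growth medium · Compound – one concentration, 25 µM, 0.25% DMSO · Times – 16 h at 30 °C exposure · Signal – Beta-Glo luminescence plus absorbance at 595 nm · Read-out – % inhibition of reporter signal and growth versus controls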
Consider `CCOC(=O)c1cnc(SCC(=O)NCc2ccco2)nc1N`, for which the growth inhibition was 5.17% and the inhibition is -10.3% (inactive). Taken in the same sequence, the figures for `Cc1noc(NS(=O)(=O)c2ccc(NC(=O)C34CCC(CC3)C4)cc2)c1C` were 2.7% and -23.3% (inactive). On the same counts, the results for `O=P(O)(CP(=O)(c1ccccc1)c1ccccc1)c1ccccc1` are 3.57% and -14.4% (inactive). As to `C/C=C/C(=O)Nc1nnc(C(C)C)s1`, the inhibition is 1.35% (inactive).

Consider `CCCc1nc2c3cnn(-c4cccc(Cl)c4)c3ncn2n1`, for which the inhibition is 17.9% (inactive). As for `CCC(=O)N(Cc1cc2cc(OC)ccc2[nH]c1=O)c1ccccc1C`, the growth inhibition was 3.45% and the inhibition is 5.99% (inactive). In the case of `O=C(O)CSCC(=O)Nc1cccc(C(F)(F)F)c1`, the growth inhibition was 12.1% and the inhibition is 21.9% (inactive).

As to `COc1ccccc1-n1nnnc1S(=O)(=O)Cc1ccc(Cl)cc1`, the growth inhibition is -20.6% and the inhibition was 24.8% (inactive). On the same counts, the results for `CC(CO)N1CCS(=O)(=O)CC1` (stereo not drawn) are 15% and 18.1% (inactive). Taken in the same sequence, the figures for `O=C1CCCc2nn(-c3ccccc3)nc21` were 7.14% and 6.25% (inactive).

Regarding `Cn1c2c(c(=O)n(C)c1=O)C(c1cccc([N+](=O)[O-])c1)Nc1ccccc1O2` (stereo not drawn), the growth inhibition came to -14.3% and the inhibition is 20.4% (inactive). In the case of `Cc1cc(-n2nc(C)cc2C)n2nc(C)c(-c3ccccc3)c2n1`, the growth inhibition was -28.6% and the inhibition is -42.8% (inactive). For the compound `Cc1cccc(N2C(=O)c3cccnc3C2=O)c1`, the growth inhibition was determined as -42.9% and the inhibition was 27.9% (inactive). Taken in the same sequence, the figures for `COc1ccc(Nc2nc(=O)[nH]nc2C)cc1` were 20.6% and 25.8% (inactive). Taken in the same sequence, the figures for `CCOC(=O)NC(C(F)(F)F)(C(F)(F)F)P(=O)(c1ccccc1)c1ccccc1` were -5.56% and -15.8% (inactive). On the same counts, the results for `Cc1nnc(SCC(=O)N2CCN(c3ccccc3)CC2)n1-c1ccccc1` are -9.52% and 1.9% (inactive).

With `C=CCSC1=C(C#N)C(c2cc(Br)c(O)c(OC)c2)CC(=O)N1` (stereo not drawn), the growth inhibition came to -19.1% and the inhibition is 17.8% (inactive).

`Cc1cccc2c(=O)n3c(nc12)CCCCC3`: the growth inhibition was determined as 25.8% and the inhibition was 13.2% (inactive). `CCCCCCc1cc2cc(-c3nnc(-c4cccc(OC)c4)o3)c(=O)oc2cc1O`: the inhibition is -37.6% (inactive).

On to `O=C(Nc1cccnc1)c1noc2c1CCCCC2`, for which the growth inhibition stood at 3.45% and the inhibition was 69% (active). Take `COc1ccc(-c2cc(C(=O)NCc3ccco3)no2)cc1OC`: the growth inhibition was 2.7% and the inhibition was 19.9% (inactive). Taken in the same sequence, the figures for `Cn1c(SCC(=O)C(C)(C)C)nnc1-c1ccccn1` were 12.8% and 20.3% (inactive). Taken in the same sequence, the figures for `COc1ccc(-n2c(SCC(=O)Nc3ccc4c(c3)OCO4)nnc2C(C)N2CCCCC2)cc1` (stereo not drawn) were -17.2% and 32% (inactive). As for `CCOC(=O)CSc1nnc(CNc2ccc(F)cc2)o1`, the growth inhibition was found to be 3.45% and the inhibition is 19.4% (inactive).

Regarding `O=C(NC1(C(F)(F)F)NC(=O)N(Cc2cccnc2)C1=O)c1ccccc1Cl` (stereo not drawn), the growth inhibition worked out at -9.52% and the inhibition is 12.7% (inactive). Consider `CC1(C)Cc2c(sc3nc(SCC(=O)NCc4ccccc4)n(-c4ccccc4)c(=O)c23)CS1`, for which the growth inhibition was -11.9% and the inhibition was -11% (inactive). On the same counts, the results for `CC1(C)CC(=O)C=C(NCCN2CCNCC2)C1` are 9.46% and 32.9% (inactive). Take `COc1ccc(CN(CC(=O)NC2CCCC2)C(=O)CCC(=O)Nc2cc(C)on2)cc1`: the growth inhibition came to -15.6% and the inhibition was -35.1% (inactive).

As to `Cc1nc(N2CCOCC2)nc2c1CCCC2`, the growth inhibition is 15% and the inhibition is 16.9% (inactive). Taken in the same sequence, the figures for `CCOc1ccc(S(=O)(=O)NCC2CCCO2)cc1` (stereo not drawn) were 5.88% and 10.3% (inactive). Regarding `Cc1ccc(S(=O)(=O)NCC(C)NS(C)(=O)=O)cc1` (stereo not drawn), the growth inhibition is 1.47% and the inhibition is -24.4% (inactive). In the case of `CCCCOC(=O)Cn1c(=N)n(CCN(CC)CC)c2ccccc21`, the growth inhibition stood at 19.4% and the inhibition is 17.1% (inactive). On the same counts, the results for `COc1ccc(C2CC(=O)C=C(NCC3CCCO3)C2)cc1` (stereo not drawn) are 10.8% and 17.6% (inactive). Consider `COc1ccc(OC)c(-n2nnnc2SCC(=O)Nc2cc(C)ccc2OC)c1`, for which the growth inhibition is -24.1% and the inhibition was 30.4% (inactive).

For `Cc1cc(NC(=O)CCC2COc3ccccc3O2)no1` (stereo not drawn), the inhibition was -23.3% (inactive). With `O=C(CSc1nnc(-c2cccnc2)n1CCc1ccccc1)NCc1ccccc1`, the inhibition was -28.6% (inactive).

Turning to `CCOC(=O)C1=C(C)NC2=C(C(=O)CC(C)(C)C2)C1c1ccsc1` (stereo not drawn), the growth inhibition is -7.5% and the inhibition is 9.79% (inactive). On the same counts, the results for `O=C(CSc1nnc(-c2ccccn2)n1-c1ccccc1)Nc1ccc2c(c1)OCO2` are -57.1% and 55.6% (active).

In the case of `O=C(NCc1ccc(Cl)c(Cl)c1)c1cccnc1`, the growth inhibition is -25% and the inhibition is 24.4% (inactive). On the same counts, the results for `CCOC(=O)c1cnc(SC)nc1Sc1ccc(Cl)cc1Cl` are 5% and 22.2% (inactive). Taken in the same sequence, the figures for `CCOC(=O)C1=C(CSc2nnnn2C)N(C)C(=O)NC1c1ccccc1` (stereo not drawn) were -2.7% and 19.9% (inactive).

For `O=c1[nH][nH]c(C(F)(F)F)c1C=NCc1ccccc1Cl`, the growth inhibition was 12.5% and the inhibition is 12% (inactive). For `O=C(Nc1ccc(S(=O)(=O)N2CCCC2)cc1Cl)C1=COCCO1`, the growth inhibition was -13.8% and the inhibition is 17.1% (inactive). Regarding `CCN(CC)CCNC(=O)CCCCCn1c(=O)[nH]c2cc(C(=O)OC)ccc2c1=O`, the growth inhibition amounted to 3.33% and the inhibition is 12.9% (inactive). On the same counts, the results for `Cc1cc(C)n(-c2c(F)c(F)c(COC(=O)c3ccccc3)c(F)c2F)n1` are 23% and 20.8% (inactive). Taken in the same sequence, the figures for `CCCCCCSc1nsc(N)n1` were 5.56% and 30.6% (inactive). `Cc1ccc(NC(=O)N2CCC(O)(c3cccnc3)CC2)cc1`: the growth inhibition was 12.8% and the inhibition was 17.2% (inactive). Regarding `CC1=C(C(=O)Nc2ccccc2)C(c2ccco2)C(C#N)=C(SCC(N)=O)N1` (stereo not drawn), the growth inhibition is -15% and the inhibition is 11.1% (inactive). As to `Cc1ccnc(NC(=O)c2ccc(NC(=O)c3ccco3)cc2)c1`, the growth inhibition stood at -8.33% and the inhibition is 8.24% (inactive).

Values taken from PubChem BioAssay AID688 (PCMD, 2007).
